# Measured values taken from the EternaBench riboswitch data.
# System: MS2 coat protein
# Test: apparent Kd, MS2 coat protein; higher = weaker binding; RNA-MaP array
# Outline: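 Designed RNAs were produced on an Illumina sequencing chip by transcription of sequenced DNA templates. Binding to fluorescently labeled MS2 coat protein (1.5 nM to 3 μM) was measured at room temperature with or without input ligand. The apparent Kd is the median of per-cluster binding-curve fits. Designs were excluded when measured on fewer than 10 clusters.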
# [1] = designed as: ON switch for flavin mononucleotide, no ligand
# [2] = ligand present: flavin mononucleotide, designed as: ON switch for flavin mononucleotide
# [3] = designed as: ON switch for theophylline, no ligand
# [4] = ligand present: theophylline, designed as: ON switch for theophylline
# [5] = designed as: OFF switch for flavin mononucleotide, no ligand
# [6] = ligand present: flavin mononucleotide, designed as: OFF switch for flavin mononucleotide
# [7] = designed as: OFF switch for theophylline, no ligand
# [8] = ligand present: theophylline, designed as: OFF switch for theophylline
sequence,measurement,setting,value
CUGGUUGCCGGUUGCGACACAUGAGGAUCACCCAUGUAUACCGAGGAUAUGUGGAGCUGUAGAUGACAGAAGGCGGUGAGUAUC,apparent Kd,[1],0.0537 µM
same,apparent Kd,[2],0.0381 µM
GUCAUCUGUUUAGGAUAUGCGGUAGACACCGGGCGAGAAACAUGAGGAUCACCCAUGUUCGGAUUGCAGAAGGAAACGGCAAUA,apparent Kd,[1],0.0136 µM
same,apparent Kd,[2],0.017 µM
CGUAGGAUCGUGGAUACCAGUACCGCCCACGACAUGAGGAUCACCCAUGUAGGUAAUCUUUACCCUUGGCAGCCAUUUUUUUCUG,apparent Kd,[3],0.0456 µM
same,apparent Kd,[4],0.0529 µM
CAUGUCAAAGACAUGAGGAUCACCCAUGUAAUCCAAGACGCAAGAAGGGCGUGUUGAACUAACACGCAGGAUAUUGACCCUGUU,apparent Kd,[5],0.0575 µM
same,apparent Kd,[6],0.0734 µM
GUUGAGGGCGUGCACAUGAGGAUCACCCAUGUUCUACCUAUCGAGGAUAUAUCUGUAGGAUCAGAAUAGAAGGCGAGCAAGGUC,apparent Kd,[5],0.0214 µM
same,apparent Kd,[6],0.0148 µM
GCUCAUUGCGAGGAUAUUGGAAGAGUGUAAACUCAAGAAGGCGCAACAUGAGGAUCACCCAUGUGAACCCAAAU,apparent Kd,[5],0.00791 µM
same,apparent Kd,[6],0.014 µM
CAACUGGCAGAGGAUACCAGAUCAUUUAGAAACAUGAGGAUCACCCAUGUCGUAAGGAUAAUCCCUUGGCAGCCUAUCCGCCUCG,apparent Kd,[3],0.0132 µM
same,apparent Kd,[4],0.0108 µM
CGACAUUCAGGAUAUACAUGAGGAUCACCCAUGUUGAGAAGCACAAGAUACCAUAAAAGUAGAAGGGAACAAAA,apparent Kd,[5],0.0133 µM
same,apparent Kd,[6],0.00981 µM
CCAUGACAUGAGGAUCACCCAUGUGGGUGCAGACAAGGAUAUAGUAAGAAUAGGAUAGAUCUAGAAGGUGUCAUUA,apparent Kd,[1],0.528 µM
same,apparent Kd,[2],0.282 µM
AAGGCUACGACCGAUACCAGUAGACGGCAUUCGUAGGAGAACAUGAGGAUCACCCAUGUCUACCCUUGGCAGCGGAAAAUACACU,apparent Kd,[7],0.0135 µM
same,apparent Kd,[8],0.0398 µM
AUUACAAGCACAGGAUAUAACAGUUGGUUCACAUGAGGAUCACCCAUGUAGCAUUGGGAAGUAGCUUAGAAGGGUGAGGUGGUU,apparent Kd,[1],0.183 µM
same,apparent Kd,[2],0.107 µM
AUAUCAGGGUAGAAGGCAGCAUCAACAUGAGGAUCACCCAUGUAUAGGCACGUAGCCGCACGUGCUGAGGAUAUACGUUAUAAU,apparent Kd,[1],0.0164 µM
same,apparent Kd,[2],0.00641 µM
AACGGUUUUUAGAAGGGCGUCAGGGACCUUGGACAUGAGGAUCACCCAUGUGUGCAGACACCUGCGCAGGAUAUAAGUUCUCUA,apparent Kd,[5],0.0126 µM
same,apparent Kd,[6],0.00953 µM
CAUGGGCUAAGACAUUAUUCGUAUUUUGAUACCAGAAAAUUGGCGUUCCCUUGGCAGCAAUAUACAUGAGGAUCACCCAUGUCCC,apparent Kd,[7],0.0806 µM
same,apparent Kd,[8],0.0939 µM
UAACCACCGCAGGAUAUGCUAUGUUCAGUGUCUGCAGAAGGGCGUACAUGAGGAUCACCCAUGUAGUGACCUCA,apparent Kd,[5],0.0952 µM
same,apparent Kd,[6],0.11 µM
CUAAAGGAUGAAGGAUAUUUGAGUGACACGCAGAAAGAAGGUCAAGCUUACAUGAGGAUCACCCAUGUGCGUGAGUGCAGGUGC,apparent Kd,[5],0.0144 µM
same,apparent Kd,[6],0.0133 µM
GAAAGAUGAGGAUAUACAUGAGGAUCACCCAUGUGAUUAAAUUGAACACCGAAUUACUGUAGAAGGCAUAAACC,apparent Kd,[5],0.0199 µM
same,apparent Kd,[6],0.0168 µM
AUACACAGAGUUAGGAUAUCUACAUAAAACAAAAUAGAGAAGGAACAUGAGGAUCACCCAUGUAAUGAUCAAAC,apparent Kd,[5],0.00999 µM
same,apparent Kd,[6],0.00945 µM
CACGAGAACACUCAGGAUAUGACAAACAAGACAUGAGGAUCACCCAUGUGAAAUUACGGGUGCAAACAGAAGGGAGAAACUUACAC,apparent Kd,[1],0.0486 µM
same,apparent Kd,[2],0.0475 µM
CGCGUCCCGGACGAUACCAGAUAUGAGCGACACAUGAGGAUCACCCAUGUCAAUCAUGAGAUCCCUUGGCAGCGUUUGCACAACU,apparent Kd,[3],0.162 µM
same,apparent Kd,[4],0.209 µM
UGGUAGCCACACUUCAAACAUCGACAAGAUACCAGUUAAUCAACGAACCCUUGGCAGCUUCGUACAUGAGGAUCACCCAUGUGGA,apparent Kd,[7],0.0182 µM
same,apparent Kd,[8],0.023 µM
UGUACAUGAGGAUCACCCAUGUUUGUAUCUUUAUCCGCGCGCAGAAGGUAGCCCAUGGAGACAGCUAAGGAUAUGCGUCACAUA,apparent Kd,[5],0.0215 µM
same,apparent Kd,[6],0.00883 µM
UUUGCUACCUAGAAGGCUGACGAGACAUGAGGAUCACCCAUGUUGGAAAUUCUUACGGCAAUGGCAGAGGAUAUAGGACGAAAA,apparent Kd,[5],0.00766 µM
same,apparent Kd,[6],0.0113 µM
GACGAGAGACAGAAGGCUCGACUGUGGCUACGAGAUCUGAAAACAUGAGGAUCACCCAUGUUUCGAGAGGAUAUGUCGAAUUAU,apparent Kd,[5],0.129 µM
same,apparent Kd,[6],0.397 µM
CUCAGUGUGUAGAAGGUUUGCAUAGAAACAUCAAAAGGAUAUACAUGGUGAAGCCUUGAAACAUGAGGAUCACCCAUGUCUACG,apparent Kd,[1],0.632 µM
same,apparent Kd,[2],0.392 µM
GCAGUGCGUGAGGAUAUGUGAGUGAACACACACACAGAAGGCACAACAUGAGGAUCACCCAUGUUCCUGGUGCC,apparent Kd,[5],0.00762 µM
same,apparent Kd,[6],0.00795 µM
GGAUGGGUGGAAGGAUAUGAGCCCAGGACAUGAGGAUCACCCAUGUGUAGUUCAGUCUCUAAUUCUCAGAAGGUCCAGAUUCUA,apparent Kd,[5],0.0181 µM
same,apparent Kd,[6],0.0215 µM
ACUAAACAUGAGGAUCACCCAUGUAAUUGAAGCUAAGGAUAUCAGAAGAAUGGUGAUUCAUGAGAAGGAAGCGAUU,apparent Kd,[1],0.0869 µM
same,apparent Kd,[2],0.0586 µM
CUGAGCAAAGGAUAUACUAAUUGUGAGUGACCCAGUUAACGACAUGAGGAUCACCCAUGUAGAAGGUUGGAACA,apparent Kd,[5],0.0264 µM
same,apparent Kd,[6],0.0246 µM
AUUAGACAAGGAUAUACAAGUCGUAUCGGCGCUGGGUGUAUACAUGAGGAUCACCCAUGUAGAAGGUGUGCUAU,apparent Kd,[5],0.101 µM
same,apparent Kd,[6],0.19 µM
CGAUGCGCAUUAUCCCACUGGUAUGAGUCUCGAGGACCGGUACGGCCGCCACUCGCUACCGUACAUGAGGAUCACCCAUGUAUUA,apparent Kd,"designed as: OFF switch for tryptophan, no ligand",0.028 µM
same,apparent Kd,"ligand present: tryptophan, designed as: OFF switch for tryptophan",0.0459 µM
AGACUUAGACAAGGAUAUGGUGAGGCCACCUUACAUGAGGAUCACCCAUGUCUAGAGAUCCUGUGCCAGAAGGUGUAGUUGGAC,apparent Kd,[1],0.312 µM
same,apparent Kd,[2],0.0757 µM
GUGGGACAUGAGGAUCACCCAUGUGACGAUACCAGUCAAUUGAUGGACCCUUGGCAGCGUUGGUAUUGCGGGUAGGCGAGAUAAG,apparent Kd,[3],0.0432 µM
same,apparent Kd,[4],0.0454 µM
AUUUCAUGUGUAGGAUAUCGCAUUCAGAACUAGCCAUCCACAUGAGGAUCACCCAUGUGUGCGGGCGAGAAGGACACGAGGGCA,apparent Kd,[1],0.00972 µM
same,apparent Kd,[2],0.00755 µM
UAUUGUAUAGGAUAUACAUGAGGAUCACCCAUGUUCGAUGUUUGGAGCCUGCUUCAUAGUAGAAGGAUACGCCC,apparent Kd,[5],0.0163 µM
same,apparent Kd,[6],0.0167 µM
AACCACAUGAGGAUCACCCAUGUGACCGCUCGAGGACCGGUACGGCCGCCACUCGUGGAGGGACUUAUGCGUUAUCCGGGUAAAU,apparent Kd,"designed as: ON switch for tryptophan, no ligand",0.0194 µM
same,apparent Kd,"ligand present: tryptophan, designed as: ON switch for tryptophan",0.0226 µM
UGAGUAAGCGAGGAUAUUGGGCGCGUACGUGGUCAAGAAGGCGCAACAUGAGGAUCACCCAUGUGCUUCUCUUG,apparent Kd,[5],0.0157 µM
same,apparent Kd,[6],0.0292 µM
CGAGUCUAGGAGAAGGCAUACAUGAGGAUCACCCAUGUCAAAGGGCACGUAACGAUAAUCCACCAUGAGGAUAUCCUGUUUAGA,apparent Kd,[5],0.0263 µM
same,apparent Kd,[6],0.0217 µM
AGUUAACCGGGUGUUCUACAUGAGGAUCACCCAUGUACACUCAGAAGGCUCGAAUCUAGGGAUGGAGAGGAUAUGAAAACUGAU,apparent Kd,[5],0.0215 µM
same,apparent Kd,[6],0.0365 µM
ACUGGUUCGGUUGUCACACAUGAGGAUCACCCAUGUAAGGUAGAGGAUAUCGCUCCGUCCUUCGGCGAGAAGGCUAUUCGACGC,apparent Kd,[5],0.013 µM
same,apparent Kd,[6],0.0103 µM
AGACAUGGCGGAUAGGAUAUGUGGGCGUCUACAUGAGGAUCACCCAUGUUGCUCGGAUGCAAUCUACAGAAGGAUCGACCCAGUGC,apparent Kd,[1],0.106 µM
same,apparent Kd,[2],0.0161 µM
GGCGCUACGCCGGUACAUGAGGAUCACCCAUGUCCAUAUGUAAGAAGGUCUGGCGGGACGACAAAGAAGGAUAUUACAGAUUGC,apparent Kd,[1],0.0337 µM
same,apparent Kd,[2],0.0249 µM
CAAACCAACUAGUAAAACAACAUGAGGAUCACCCAUGUAAGAGAGGAUAUUGAAAUCGAAAGCAACAAGAAGGCUCACCAUGUA,apparent Kd,[1],0.0195 µM
same,apparent Kd,[2],0.0158 µM
GUAGCUGAGUGUGAUACCAGAAACGACGUCCUUUAUCAUAACAUGAGGAUCACCCAUGUCUUCCCUUGGCAGCACUUUUCGGUCU,apparent Kd,[7],0.0369 µM
same,apparent Kd,[8],0.0648 µM
UCUAUACAUGAGGAUCACCCAUGUCAGGAUAUAAGCACCGGGCGAUUGUCACGCGGCCUUAGAAGGGACAGGAA,apparent Kd,[5],0.0174 µM
same,apparent Kd,[6],0.0288 µM
CGUCUACAUGAGGAUCACCCAUGUCAGGAUAUACACCAACAACCUUCGCGAGAUAGGUGUAGAAGGGACGGGUA,apparent Kd,[5],0.00876 µM
same,apparent Kd,[6],0.0135 µM
UCUGUGAUCAACAUGAGGAUCACCCAUGUUACCACCUCUAGGCAGGAUAUGAGCGUACUAAGAAGUCAGAAGGGCCUUUUUACG,apparent Kd,[1],0.0183 µM
same,apparent Kd,[2],0.0101 µM
